Data set [1] deals with T1, Sorbitol dehydrogenase (Homo sapiens, UniProt Q00796).
T1 sequence (Q00796 whole entry): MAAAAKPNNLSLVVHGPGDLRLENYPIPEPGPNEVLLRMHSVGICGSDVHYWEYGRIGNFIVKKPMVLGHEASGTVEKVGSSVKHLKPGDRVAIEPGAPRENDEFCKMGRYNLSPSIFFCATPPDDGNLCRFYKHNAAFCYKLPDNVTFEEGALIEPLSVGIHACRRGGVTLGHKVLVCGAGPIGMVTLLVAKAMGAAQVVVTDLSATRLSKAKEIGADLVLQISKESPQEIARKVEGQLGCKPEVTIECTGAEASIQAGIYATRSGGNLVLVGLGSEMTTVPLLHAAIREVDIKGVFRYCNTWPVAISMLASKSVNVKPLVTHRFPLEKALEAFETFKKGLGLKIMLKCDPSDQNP
The data set is described as follows: Concentration required for 50% for in vitro activity against human SDH (sorbitol dehydrogenase).

The target of data set [2] is T2, Sorbitol dehydrogenase (Rattus norvegicus, UniProt P27867).
T2 sequence (P27867 whole entry): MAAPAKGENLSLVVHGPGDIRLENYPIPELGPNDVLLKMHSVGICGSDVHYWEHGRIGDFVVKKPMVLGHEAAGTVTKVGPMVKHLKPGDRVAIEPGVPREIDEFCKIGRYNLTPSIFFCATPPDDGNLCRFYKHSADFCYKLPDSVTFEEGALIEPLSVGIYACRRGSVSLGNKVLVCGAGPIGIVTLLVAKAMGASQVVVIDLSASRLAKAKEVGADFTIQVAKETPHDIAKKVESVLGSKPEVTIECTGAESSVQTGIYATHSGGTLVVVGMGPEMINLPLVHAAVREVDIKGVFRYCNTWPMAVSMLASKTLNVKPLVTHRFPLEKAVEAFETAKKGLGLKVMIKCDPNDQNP
Briefly: Concentration required for 50% in vitro activity against rat SDH (sorbitol dehydrogenase).

Data set [3] concerns Rattus norvegicus. Briefly: Concentration required for […] inhibition of lower sciatic nerve fructose that became elevated in diabetic nerve in streptozotocin diabetic in vivo rat model. Format: functional.
Data set [4] concerns the target T3, Sorbitol dehydrogenase (Rattus norvegicus) (UniProt P27867).
T3 sequence (whole entry): T2 sequence (P27867 whole entry)
Briefly: In vitro inhibitory activity against rat sorbitol dehydrogenase and concentration that cause 90% inhibition was reported.

The nature of data set [5]: pKa value was reported. The class given is physicochemical.
The subject of data set [6] is Rattus norvegicus. Briefly: % Ability to inhibit lower sciatic nerve fructose that became elevated in diabetic nerve in streptozotocin diabetic rat model at 1 mg/kg. The class given is functional. The method in brief: (§1)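 Chronically diabetic rats were dosed at 0.05 or 1 mg/kg in a chronic test. Sciatic nerve fructose was measured and reported as percent inhibition of the diabetes-induced fructose elevation in sciatic nerve.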

The target in data set [7] is T1, Sorbitol dehydrogenase. Briefly: Concentration required for 50% in vitro activity against human SDH (sorbitol dehydrogenase).
Data set [8] concerns the target T3, Sorbitol dehydrogenase (Rattus norvegicus).
The species named for data set [9] is Rattus norvegicus. The data set is described as follows: % Ability to inhibit lower sciatic nerve fructose that became elevated in diabetic nerve in streptozotocin diabetic rat model at 0.05 mpk. The class given is functional. Summed up:
as §1

These results are taken from ChEMBL document CHEMBL1135820, “A sorbitol dehydrogenase inhibitor of exceptional in vivo potency with a long duration of action: 1-(R)-[4-[4-(4,6-dimethyl[1,3,5]triazin-2-yl)- 2R,6S-dimethylpiperazin-1-yl]pyrimidin-2-yl]ethanol” (J Med Chem, 2002).

What is called IC50 is the point on the concentration scale where inhibition reaches its midpoint. Lower therefore signals greater potency in that assay. As a reminder, the IC90 is the concentration needed for an effect of 90%. What is called pKa is the negative logarithm of the acid dissociation constant. High values mean a weaker acid or stronger base, low ones a stronger acid or weaker base.

Regarding `C[C@@H]1CN(c2ncnc(-c3ccccc3)n2)C[C@H](C)N1c1ccnc([C@@H](C)O)n1`, the IC50 at Sorbitol dehydrogenase [1] came out at 0.007 µM; at Sorbitol dehydrogenase [2], 0.01 µM. In the data set with Rattus norvegicus [3], this compound had an ED90 of 1 mg/kg.

Consider `Cc1nc(C)nc(N2C[C@@H](C)N(c3ccnc([C@@H](C)O)n3)[C@@H](C)C2)n1` (stereo in doubt; 16) [listing 1 of 2 here], for which the concentration for an effect of 90% (IC90) in data set [4] stood at 0.01 µM.

In the case of `Cc1nc(C)nc(N2C[C@@H](C)N(c3ccnc([C@@H](C)O)n3)[C@@H](C)C2)n1` (stereo in doubt; 16) [listing 2 of 2 here], the results for the half-maximal inhibitory concentration (IC50) at Sorbitol dehydrogenase [1] and against Sorbitol dehydrogenase [2] were 0.005 µM and 0.004 µM, respectively. In the data set on Rattus norvegicus [3], this compound displayed an ED90 of 0.05 mg/kg. In data set [5], the pKa turned out to be 6.2.

In the case of `Cc1cn(-c2nccc(N3C[C@@H](C)N(c4ccnc([C@@H](C)O)n4)[C@@H](C)C3)n2)cn1`, the IC50 is 0.013 µM on Sorbitol dehydrogenase [1] and 0.011 µM at Sorbitol dehydrogenase [2]. In the data set on Rattus norvegicus [3], this compound yielded an ED90 of 1 mg/kg.

Regarding `Cc1nc(CO)nc(N2C[C@@H](C)N(c3ccnc([C@@H](C)O)n3)[C@@H](C)C2)n1`, at Sorbitol dehydrogenase [2], half-maximal inhibition (IC50) was put at 0.02 µM. In the data set with Rattus norvegicus [6], this compound yielded an Ability of 65%.

Regarding `Cc1ncnc(N2C[C@@H](C)N(c3ccnc([C@@H](C)O)n3)[C@@H](C)C2)n1`, the 50% inhibitory concentration (IC50) came to 0.007 µM on Sorbitol dehydrogenase [1] and 0.005 µM against Sorbitol dehydrogenase [2]. In the data set on Rattus norvegicus [3], this compound showed an ED90 of 0.3 mg/kg.

Compound `C[C@H](O)c1nccc(N2[C@H](C)CN(c3ccnc(N4CCN(C)CC4)n3)C[C@@H]2C)n1` yielded an IC50 against Sorbitol dehydrogenase [2] of 0.032 µM. In other words, the double-digit nanomolar range.

Regarding `Cc1nc(-c2ccccc2)nc(N2C[C@@H](C)N(c3ccnc([C@@H](C)O)n3)[C@@H](C)C2)n1`, the values for the IC50 at Sorbitol dehydrogenase [1] and against Sorbitol dehydrogenase [2] were 0.043 µM and 0.039 µM, respectively. For the same compound, the Ability with Rattus norvegicus [3] was found to be 81%.

Turning to `C[C@@H]1CN(c2ccnc(N3CCN(C)CC3)n2)C[C@H](C)N1c1ccnc([C@@H](C)O)n1`, the IC50 against Sorbitol dehydrogenase [1] was 0.004 µM; against Sorbitol dehydrogenase [2] it was 0.006 µM. The same compound registered an ED90 in the data set on Rattus norvegicus [3] of 1 mg/kg.

Consider `C[C@H](O)c1nccc(N2C[C@@H](C)N(c3ccnc([C@@H](C)O)n3)[C@@H](C)C2)n1`, for which the IC50 against Sorbitol dehydrogenase [7] is 0.01 µM; against Sorbitol dehydrogenase [2], 0.011 µM. This compound also showed an IC90 in [8] of 0.031 µM. Also, in the data set on Rattus norvegicus [3], the ED90 amounted to 2 mg/kg. This compound also came in with a pKa in data set [5] of 6.8.

Turning to `Cc1cn(-c2nccc(N3C[C@@H](C)N(c4ccnc([C@@H](C)O)n4)[C@@H](C)C3)n2)c(C)n1`, the IC50 is 0.004 µM against Sorbitol dehydrogenase [1] and 0.007 µM against Sorbitol dehydrogenase [2]. In addition, the ED90 in the data set on Rattus norvegicus [3] amounted to 1 mg/kg.

Consider `Cc1nc(C)nc(N2C[C@@H](C)N(c3ccnc([C@@H](C)O)n3)[C@@H](C)C2)n1` (stereo in doubt; 16a), for which the IC50 turned out to be 0.016 µM on Sorbitol dehydrogenase [1] and 0.009 µM against Sorbitol dehydrogenase [2]. Also, the Ability in the data set filed under Rattus norvegicus [9] is listed as 56%.
